Assays:
BXPC-3 [1] = test: Inhibition of cell growth of human BXPC-3 cells at 25 uM measured after 72 hrs by CCK8 assay relative to control; type: functional
In short: (§1)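 Single 25 μM exposure, read by CCK-8, n = 3, relative to control. Seeding was 3×10^3/well for MiaPaCa2, 7×10^3/well for BxPC3 (in RPMI-1640/10% FBS) and 1×10^4/well for HPDE (in KSFM with rEGF/BPE). After 24 h attachment, cells were exposed for 72 h. CCK-8 was then incubated for 1 h, and A450 minus A650 was compared with 0.5% DMSO.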

MIA PaCa-2 [2] = test: Inhibition of cell growth of human MIA PaCa-2 cells at 25 uM measured after 72 hrs by CCK8 assay relative to control; type: functional; in short: as §1
[3] = Inhibition of cell growth of human HPDE cells at 25 uM measured after 72 hrs by CCK8 assay relative to control; type: toxicity, cell-based; in short: as §1
BXPC-3 [4] = test: Inhibition of cell growth of human BXPC-3 cells at 25 uM measured after 72 hrs by MTT assay relative to control; type: functional
In short: (§2)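 MTT read-out. Cancer lines were grown in DMEM with 10% FBS, glutamine and antibiotics. MCF10A was grown in DMEM:F12 with 5% horse serum, EGF, hydrocortisone, cholera toxin and insulin. Cells were plated in duplicate at 2500–4000/well, and drug was added 24 h later. After 72 h, absorbance was read at 540 nm. Single-point lines used 25 μM. GI50 is 50% growth inhibition versus untreated control. n = 3.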

MIA PaCa-2 [5] = test: Inhibition of cell growth of human MIA PaCa-2 cells at 25 uM measured after 72 hrs by MTT assay relative to control; type: functional; in short: as §2
ASPC1 = test: Inhibition of cell growth of human ASPC1 cells at 25 uM measured after 72 hrs by MTT assay relative to control; type: functional; in short: as §2
MCF7 [6] = test: Inhibition of cell growth of human MCF7 cells at 25 uM measured after 72 hrs by MTT assay relative to control; type: functional; in short: as §2
A2780 [7] = test: Inhibition of cell growth of human A2780 cells at 25 uM measured after 72 hrs by MTT assay relative to control; type: functional; in short: as §2
[8] = Inhibition of cell growth of human MCF-10A cells at 25 uM measured after 72 hrs by MTT assay relative to control; type: toxicity, cell-based; in short: as §2
HT-29 [9] = test: Inhibition of cell growth of human HT-29 cells at 25 uM measured after 72 hrs by MTT assay relative to control; type: functional; in short: as §2
PANC-1 = test: Inhibition of cell growth of human PANC-1 cells at 25 uM measured after 72 hrs by MTT assay relative to control; type: functional; in short: as §2
HPAC = test: Inhibition of cell growth of human HPAC cells at 25 uM measured after 72 hrs by MTT assay relative to control; type: functional; in short: as §2
Capan-2 = test: Inhibition of cell growth of human Capan-2 cells at 25 uM measured after 72 hrs by MTT assay relative to control; type: functional; in short: as §2
BE(2)-C [10] = test: Inhibition of cell growth of human BE2C cells at 25 uM measured after 72 hrs by MTT assay relative to control; type: functional; in short: as §2
[11] = Inhibition of cell growth of human MCF-10A cells at 25 uM measured after 72 hrs by MTT assay relative to control
[12] = Inhibition of cell growth of human SJG2 cells at 25 uM measured after 72 hrs by MTT assay relative to control; conditions: SJ-G2, 72 h
NCI-H460 = test: Inhibition of cell growth of human NCI-H460 cells at 25 uM measured after 72 hrs by MTT assay relative to control; conditions: NCI-H460, 72 h
MCF7 [13] = test: Inhibition of cell growth of human MCF7 cells at 25 uM measured after 72 hrs by MTT assay relative to control; conditions: MCF7, 72 h
A-431 = test: Inhibition of cell growth of human A-431 cells at 25 uM measured after 72 hrs by MTT assay relative to control; conditions: A-431, 72 h
A2780 [14] = test: Inhibition of cell growth of human A2780 cells at 25 uM measured after 72 hrs by MTT assay relative to control; conditions: A2780, 72 h
BE(2)-C [15] = test: Inhibition of cell growth of human BE2C cells at 25 uM measured after 72 hrs by MTT assay relative to control
U-87 MG = test: Inhibition of cell growth of human U87 cells at 25 uM measured after 72 hrs by MTT assay relative to control
DU-145 = test: Inhibition of cell growth of human DU-145 cells at 25 uM measured after 72 hrs by MTT assay relative to control; conditions: DU-145, 72 h
HT-29 [16] = test: Inhibition of cell growth of human HT-29 cells at 25 uM measured after 72 hrs by MTT assay relative to control; conditions: HT-29, 72 h

SMILES	inhibition at 25 µM (MIA PaCa-2 [2])	inhibition at 25 µM (BXPC-3 [4])	inhibition at 25 µM (MIA PaCa-2 [5])	inhibition at 25 µM (ASPC1)	inhibition at 25 µM (MCF7 [6])	inhibition at 25 µM (A2780 [7])	inhibition at 72 h, 25 µM [8]	inhibition at 25 µM (HT-29 [9])	inhibition at 25 µM (PANC-1)	inhibition at 25 µM (HPAC)	inhibition at 72 h, 25 µM [11]	inhibition at 25 µM [12]	inhibition at 25 µM (NCI-H460)	inhibition at 25 µM (MCF7 [13])	inhibition at 25 µM (A-431)	inhibition at 25 µM (A2780 [14])	inhibition at 25 µM (BE(2)-C [15])	inhibition at 25 µM (U-87 MG)	inhibition at 25 µM (DU-145)	inhibition at 25 µM (HT-29 [16])	further results
COc1cccc(-c2cn(CCCN3CCN(S(=O)(=O)c4ccc(F)cc4)CC3)nn2)c1	< 10%																				inhibition at 25 µM (BXPC-3 [1]): 15.1%; inhibition at 72 h, 25 µM [3]: 40.8%
CCc1ccc(-c2cn(CCCN3CCN(S(=O)(=O)c4cccc(C(F)(F)F)c4)CC3)nn2)cc1		39%	50%	60%	86%	86%	77%	65%	59%	41%											inhibition at 25 µM (Capan-2): 58%; inhibition at 25 µM (BE(2)-C [10]): 61%
O=S(=O)(c1cccc(C(F)(F)F)c1)N1CCN(CCCn2cc(-c3ccc(Br)cc3)nn2)CC1		22%	35%	53%	56%	72%	74%	46%	41%	< 10%											inhibition at 25 µM (Capan-2): 39%; inhibition at 25 µM (BE(2)-C [10]): 40%
COc1cccc(-c2cn(CCCN3CCN(S(=O)(=O)c4ccc(C(C)=O)cc4)CC3)nn2)c1	< 10%																				inhibition at 25 µM (BXPC-3 [1]): 22.8%; inhibition at 72 h, 25 µM [3]: 30.1%
O=S(=O)(c1ccccc1C(F)(F)F)N1CCN(CCCn2cc(-c3ccc(C(F)(F)F)cc3)nn2)CC1		19%	45%	50%	75%	80%	64%	69%	54%	29%											inhibition at 25 µM (Capan-2): 42%; inhibition at 25 µM (BE(2)-C [10]): 62%
CC(=O)Nc1ccc(S(=O)(=O)N2CCN(CCCn3cc(-c4cccc(Cl)c4)nn3)CC2)cc1	32%										43%	33%	18%	31%	2%	49%	27%	1%	24%	42%	
CC(=O)Nc1ccc(S(=O)(=O)N2CCN(CCCn3cc(-c4ccccc4)nn3)CC2)cc1	30%										44%	59%	23%	24%	31%	47%	32%	10%	34%	31%	
CC(=O)Nc1ccc(S(=O)(=O)N2CCN(CCCn3cc(-c4ccc([N+](=O)[O-])cc4)nn3)CC2)cc1	40%										69%	37%	40%	47%	33%	72%	42%	27%	48%	50%	
COc1cccc(-c2cn(CCCN3CCN(S(=O)(=O)c4ccc(C(C)(C)C)cc4)CC3)nn2)c1	< 10%																				inhibition at 25 µM (BXPC-3 [1]): < 10%; inhibition at 72 h, 25 µM [3]: 38.2%
CC(=O)Nc1ccc(S(=O)(=O)N2CCN(CCCn3cc(-c4ccc(Br)cc4)nn3)CC2)cc1	34%										58%	48%	19%	28%	16%	46%	39%	4%	54%	58%	
CC(=O)Nc1ccc(S(=O)(=O)N2CCN(CCCn3cc(-c4ccc(C)cc4)nn3)CC2)cc1	38%										67%	72%	34%	42%	40%	57%	36%	22%	61%	46%	
CCc1ccc(-c2cn(CCCN3CCN(S(=O)(=O)c4ccc(NC(C)=O)cc4)CC3)nn2)cc1	38%										67%	29%	32%	30%	16%	59%	36%	< 0%	42%	64%	
Cc1ccc(-c2cn(CCCN3CCN(S(=O)(=O)c4ccccc4C(F)(F)F)CC3)nn2)cc1		11%	38%	57%	79%	75%	61%	86%	48%	41%											inhibition at 25 µM (Capan-2): 42%; inhibition at 25 µM (BE(2)-C [10]): 35%
COc1cccc(-c2cn(CCCN3CCN(S(=O)(=O)c4ccc(Cl)cc4)CC3)nn2)c1	< 10%																				inhibition at 25 µM (BXPC-3 [1]): 22.9%; inhibition at 72 h, 25 µM [3]: 54.3%
O=S(=O)(c1cccc(C(F)(F)F)c1)N1CCN(CCCn2cc(-c3ccc(C(F)(F)F)cc3)nn2)CC1		55%	58%	50%	86%	65%	59%	50%	60%	74%											inhibition at 25 µM (Capan-2): 67%; inhibition at 25 µM (BE(2)-C [10]): 61%
CCc1ccc(-c2cn(CCCN3CCN(S(=O)(=O)c4ccccc4C(F)(F)F)CC3)nn2)cc1		16%	39%	59%	82%	75%	63%	79%	48%	67%											inhibition at 25 µM (Capan-2): 25%; inhibition at 25 µM (BE(2)-C [10]): 52%
COc1cccc(-c2cn(CCCN3CCN(S(=O)(=O)c4ccc(C(C)C)cc4)CC3)nn2)c1	11.4%																				inhibition at 25 µM (BXPC-3 [1]): < 10%; inhibition at 72 h, 25 µM [3]: 48.8%
CC(=O)Nc1ccc(S(=O)(=O)N2CCN(CCCn3cc(-c4ccc(F)cc4)nn3)CC2)cc1	35%										41%	67%	18%	27%	28%	50%	38%	16%	35%	22%	
CC(=O)Nc1ccc(S(=O)(=O)N2CCN(CCCn3cc(-c4ccc(C(F)(F)F)cc4)nn3)CC2)cc1	43%										73%	42%	30%	42%	31%	67%	41%	16%	52%	59%	

Source: ChEMBL document CHEMBL5329210, “Novel piperazine-1,2,3-triazole leads for the potential treatment of pancreatic cancer” (RSC Med Chem, 2023)
